Measurements reported in ChEMBL document CHEMBL1153444, “Discovery of dual inhibitors targeting both HIV-1 capsid and human cyclophilin A to inhibit the assembly and uncoating of the viral capsid” (Bioorg Med Chem, 2009).
Calls of active or inactive are those of the source. No cut-off for these calls is given here.

Columns and labels:
[1] = target: Protease (Human immunodeficiency virus 1) (UniProt Q9YQ12); assay: Inhibition of HIV1 protease
Procedure, shortened: (§1)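 HIV-1 protease was preincubated with inhibitor (DMSO) for 20 min at room temperature in 0.1 M MES, 0.2 M NaCl, 5 mM EDTA, pH 5.5. The reaction was started with substrate Lys-Ala-Arg-Val-Leu-Phe(NO₂)-Glu-Ala-Met, and hydrolysis was followed as the A280 decrease over 40 min. Inhibition ratio was taken from Ai/A₀, with and without inhibitor.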

[2] = target: Human immunodeficiency virus type 1 integrase (Human immunodeficiency virus 1) (UniProt Q7ZJM1); assay: Inhibition of HIV1 integrase at 20 uM; design: scale not given: the % may be the effect or the level left
Sequence of Human immunodeficiency virus type 1 integrase (Human immunodeficiency virus 1) (Q7ZJM1 as listed by the source): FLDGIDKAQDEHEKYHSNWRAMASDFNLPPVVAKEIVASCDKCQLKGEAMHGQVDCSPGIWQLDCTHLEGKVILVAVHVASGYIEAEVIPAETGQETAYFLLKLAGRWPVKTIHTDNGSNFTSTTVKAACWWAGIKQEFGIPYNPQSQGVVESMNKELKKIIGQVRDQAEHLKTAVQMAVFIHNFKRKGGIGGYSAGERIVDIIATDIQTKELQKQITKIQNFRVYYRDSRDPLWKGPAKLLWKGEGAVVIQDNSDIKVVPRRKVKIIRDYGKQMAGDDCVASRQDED
Procedure, shortened: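 Recombinant HIV-1 integrase (E. coli) was preincubated with compound for 30 min. It was then incubated for 30 min at 37 °C on plate-immobilized donor duplex in Tris–HCl pH 7.8, 25 mM NaCl, 7.5 mM MgCl₂, 5 mM β-mercaptoethanol and BSA. Biotinylated target duplex was added for 1 h at 37 °C. Integration products were detected by pNPP phosphatase read-out at A405, and inhibition was taken as the decrease in final absorbance.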

[3] = Therapeutic index, TC50 for human CEM cells to EC50 for SIV; assay type: cell-based, CCRF-CEM
[4] = target: Structural capsid protein (Human immunodeficiency virus 1) (UniProt Q76129); assay: Binding affinity to HIV1 capsid assessed as assembly rate per minute by ultraviolet spectrophotometry assay
Sequence of Structural capsid protein (Human immunodeficiency virus 1) (Q76129 as listed by the source): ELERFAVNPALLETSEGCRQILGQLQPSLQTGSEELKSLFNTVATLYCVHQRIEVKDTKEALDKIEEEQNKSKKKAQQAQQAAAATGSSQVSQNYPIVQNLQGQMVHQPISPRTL
Procedure, shortened: (§2)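 Turbidity was read at 350 nm every 10 s after a short equilibration delay. Assembly rate (mOD/min) was taken from the initial slope of absorbance versus time.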

[5] = target: T1, Peptidyl-prolyl cis-trans isomerase A (Homo sapiens, UniProt P62937); assay: Inhibition of human cyclophilin A at 6 degC
T1 sequence (P62937 whole entry): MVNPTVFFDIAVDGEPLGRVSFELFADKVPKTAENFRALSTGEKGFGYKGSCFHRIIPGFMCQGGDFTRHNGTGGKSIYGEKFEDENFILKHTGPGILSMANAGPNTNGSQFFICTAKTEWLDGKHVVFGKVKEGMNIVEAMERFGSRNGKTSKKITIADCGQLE
Procedure, shortened: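 PPIase assay at 6 °C in 50 mM HEPES, 100 mM NaCl, using Suc-AAPF-pNA substrate (3 mM stock in THF with 480 mM LiCl). A390 was recorded for 20 s after about a 6 s mixing delay. Cis–trans rate constants came from nonlinear least-squares fits to an integrated first-order equation, and IC₅₀ was calculated from these.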

[6] = test system: Simian immunodeficiency virus; assay: Antiviral activity against SIV in human CEM cells assessed as inhibition of virus-induced cytopathogenicity; assay type: functional, organism-based, CCRF-CEM; conditions: Simian immunodeficiency virus, CCRF-CEM; read-out: EC50
Procedure, shortened: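 SIV syncytium assay in CEM174 cells (2 × 10⁵ cells/ml) infected with 100 TCID₅₀ SIV per well alongside serial compound dilutions. Cultures were kept 5 days at 37 °C in humidified 5% CO₂, then giant-cell formation was scored microscopically. EC₅₀ is the concentration protecting cells from SIV cytopathogenicity by 50%.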

[7] = target: T1, Peptidyl-prolyl cis-trans isomerase A; assay: Binding affinity to human cyclophilin A by intrinsic tryptophan fluorescence titration assay
Procedure, shortened: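 CypA intrinsic tryptophan fluorescence titration in 20 mM Tris–HCl, 100 mM NaCl, pH 7.4, at 25 °C, with compounds from 10 mM DMSO stocks. Excitation was 280 nm and emission was read at 340 nm. Kd was obtained by fitting intensity against final compound concentration to F₀/F = 1 + Ka·C.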

[8] = Cytotoxicity against human CEM cells; assay type: cell-based; conditions: CEM cells (CCRF-CEM), read-out: TC50 (the source's name)
[9] = target: Structural capsid protein (Human immunodeficiency virus 1) (UniProt Q76129); assay: Binding affinity to HIV1 capsid assessed as assembly rate per minute at 2:1 drug to protein ratio by ultraviolet spectrophotometry assay; procedure, shortened: as §2
[10] = target: Structural capsid protein (Human immunodeficiency virus 1) (UniProt Q76129); assay: Binding affinity to HIV1 capsid assessed as assembly rate per minute at 0.5:1 drug to protein ratio by ultraviolet spectrophotometry assay; procedure, shortened: as §2
[11] = target: Structural capsid protein (Human immunodeficiency virus 1) (UniProt Q76129); assay: Binding affinity to HIV1 capsid assessed as assembly rate per minute at 1:1 drug to protein ratio by ultraviolet spectrophotometry assay; procedure, shortened: as §2
[12] = target: Protease (Human immunodeficiency virus 1) (UniProt Q9YQ12); assay: Inhibition of HIV1 protease assessed as decrease in UV absorbance; conditions: concentration not given here; procedure, shortened: as §1
[13] = target: Protease (Human immunodeficiency virus 1) (UniProt Q9YQ12); assay: Inhibition of HIV1 protease assessed as decrease in UV absorbance at 10 uM; procedure, shortened: as §1

Sequence of Protease (Human immunodeficiency virus 1) (Q9YQ12 as listed by the source): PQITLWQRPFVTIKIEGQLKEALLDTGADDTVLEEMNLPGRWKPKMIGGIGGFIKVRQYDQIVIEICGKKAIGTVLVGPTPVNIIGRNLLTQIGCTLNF

inhibition [13]	SMILES	Activity [1]	Activity [2]	selectivity ratio [3]	Activity (milli optical density/minute) [4]	IC50 [5]	EC50 [6]	Kd ([7]; read-out: Kd)	CC50 [8]	Activity (milli optical density/minute) [9]	Activity (milli optical density/minute) [10]	Activity (milli optical density/minute) [11]	inhibition [12]	Kd [7]	Activity [4]
	O=S(=O)(Nc1nccs1)c1ccc(NC(=S)Nc2ccc(Cl)cc2)cc1	inactive	< 20%	3	52.5	0.13 µM	5.7 µM	51 µM	19.1 µM						
	Cc1cc(NS(=O)(=O)c2ccc(NC(=S)Nc3ccccc3C)cc2)no1			8	64.8	0.6 µM	6.2 µM	116 µM	48.4 µM						
	Cc1cc(NS(=O)(=O)c2ccc(NC(=S)Nc3ccccc3)cc2)no1			7	39.2	0.58 µM	7.5 µM	88.1 µM	49.7 µM						
	Cc1ccc(NC(=S)Nc2ccc(S(=O)(=O)Nc3cc(C)on3)cc2)cc1			4	45.9		9.6 µM	119 µM	41.4 µM						
	Cc1cccc(NC(=S)Nc2ccc3c(c2)C(=O)OC3)c1	inactive	< 20%	1	64.6		11.6 µM	141 µM	16 µM						
	Cc1cc(NS(=O)(=O)c2ccc(NC(=S)Nc3ccc(Cl)cc3)cc2)no1			9	29	0.69 µM	4.1 µM	107 µM	37.8 µM	19.4	52.2	42			
	O=C1OCc2ccc(NC(=S)Nc3ccc(F)cc3)cc21	inactive	< 20%	5	55.7		15.8 µM	227 µM	83.7 µM						
	O=C1OCc2ccc(NC(=S)Nc3cccc(Cl)c3)cc21	inactive	< 20%	20	49.2		4.2 µM	133 µM	86 µM				< 5%		
	COc1ccc(NC(=S)Nc2ccc(S(=O)(=O)Nc3cc(C)on3)cc2)cc1	inactive	< 20%	27	40		1.5 µM	101 µM	41.9 µM						
	O=C1OCc2ccc(NC(=S)Nc3cccc(Br)c3)cc21	inactive	< 20%	7	69.6		4.6 µM	125 µM	30.8 µM						
	COc1ccc(NC(=S)Nc2ccc3c(c2)C(=O)OC3)cc1	inactive	< 20%	20	59.1		4.7 µM	172 µM	91.9 µM						
	CCN(CC)c1nc(C)c([N+](=O)[O-])c(NCCNC(=S)Nc2cccc(Br)c2)n1			4	88.1	0.81 µM	7.4 µM	79.3 µM	26.2 µM						
	CCN(CC)c1nc(C)c([N+](=O)[O-])c(NCCNC(=S)Nc2ccc(C)c(Cl)c2)n1			7	91	0.74 µM	6.3 µM	73.3 µM	44.2 µM						
	Cc1ccc(NC(=S)Nc2ccc3c(c2)C(=O)OC3)cc1Cl	inactive	< 20%	4	19.6	0.59 µM	4.6 µM	96.6 µM	18.7 µM						
	Cc1ccc(NC(=S)Nc2ccc(C)c([N+](=O)[O-])c2)cc1Cl	inactive	< 20%	12	60	0.46 µM	3.1 µM	88.9 µM	38.8 µM						
	O=C1OCc2ccc(NC(=S)Nc3cccc(F)c3)cc21	inactive	< 20%	10	78.6		6.3 µM	140 µM	60.2 µM						

inhibition [13]	SMILES	Activity [1]	Activity [2]	selectivity ratio [3]	Activity (milli optical density/minute) [4]	IC50 [5]	EC50 [6]	Kd ([7]; read-out: Kd)	CC50 [8]	Activity (milli optical density/minute) [9]	Activity (milli optical density/minute) [10]	Activity (milli optical density/minute) [11]	inhibition [12]	Kd [7]	Activity [4]
	O=C1OCc2ccc(NC(=S)Nc3ccc(Cl)cc3)cc21	inactive	< 20%	14	49.6		6.2 µM	222 µM	83.9 µM						
	Cc1cc(NS(=O)(=O)c2ccc(NC(=S)Nc3ccc(F)cc3)cc2)no1			11	73.8	0.35 µM	6.9 µM	110 µM	75.4 µM						
	Cc1cc(NS(=O)(=O)c2ccc(NC(=S)Nc3ccc(C)c(Cl)c3)cc2)no1			127	36.4	0.65 µM	0.6 µM	55.8 µM	74.4 µM				< 5%		
	O=C1OCc2ccc(NC(=S)Nc3cc(Cl)c(Cl)cc3Cl)cc21	inactive	< 20%	8	67.8		3 µM	147 µM	24.4 µM						
	Cc1ccccc1NC(=S)Nc1ccc2c(c1)C(=O)OC2	inactive	< 20%	17	65.7		2.8 µM		46.9 µM					Not Active	
	Cc1ccc(NC(=S)Nc2ccc(S(=O)(=O)Nc3nccs3)cc2)cc1			9	59	0.45 µM	2.2 µM	76.9 µM	20.9 µM						
	Cc1cc(NS(=O)(=O)c2ccc(NC(=S)Nc3cccc(Br)c3)cc2)no1			66	31.2	0.45 µM	0.9 µM	88.6 µM	58.7 µM						
	COc1ccc(NS(=O)(=O)c2ccc(NC(=S)Nc3ccc(Cl)cc3)cc2)cc1			19	26.3		4.1 µM	60.8 µM	77.5 µM						
	Cc1cc(NS(=O)(=O)c2ccc(NC(=S)Nc3cccc(F)c3)cc2)no1			8	76.2	0.38 µM	11.6 µM	128 µM	88 µM						
> 90%	CC(C)(C)NC(=O)[C@@H]1CN(Cc2cccnc2)CCN1C[C@@H](O)C[C@@H](Cc1ccccc1)C(=O)N[C@H]1c2ccccc2C[C@H]1O														
	COc1ccc(NC(=S)Nc2ccc3ccccc3c2)cc1	inactive	< 20%	7	66.7		2.3 µM	124 µM	16.1 µM						
	Cc1cc(NS(=O)(=O)c2ccc(NC(=S)Nc3cccc(Cl)c3)cc2)no1			92	15.8	0.33 µM	1 µM	79.6 µM	91.9 µM	11.4	43.2	38.4			
	Cc1ccc(NC(=S)Nc2ccc(S(=O)(=O)Nc3nccs3)cc2)cc1Cl			3	27.4	0.16 µM	10.8 µM	51.6 µM	37 µM						
	O=C1OCc2ccc(NC(=S)Nc3cc(F)cc(F)c3)cc21	inactive	< 20%	11	63.6		6.1 µM	513 µM	69.1 µM						
	CCN(CC)c1nc(C)cc(NCCNC(=S)Nc2cccc(Br)c2)n1			2			5.5 µM	200 µM	8.43 µM						inactive
